This is an account of results in ChEMBL document CHEMBL1811858, “A class of oral N-[(1S,3S)-1-methyl-1,2,3,4-tetrahydro-β-carboline-3-carbonyl]- N'-(amino-acid-acyl)hydrazine: discovery, synthesis, in vitro anti-platelet aggregation/in vivo anti-thrombotic evaluation and 3D QSAR analysis” (Eur J Med Chem, 2011).

Test [1] in a line: Antiplatelet activity in pig platelet assessed as inhibition of arachidonic acid-induced aggregation measured for 5 mins by aggregometry (reference value: 49.62 +/- 2.90%). Format: functional, cell-based. Particulars: Sus scrofa.
The nature of test [2]: Antiplatelet activity in pig platelet assessed as inhibition of ADP-induced aggregation measured for 5 mins by aggregometry (reference value: 50.16 +/- 3.65%). Format: functional, cell-based. Particulars: Sus scrofa.
For test [3], the system named is Rattus norvegicus. Description: Antithrombotic activity in pentobarbital sodium anesthetized Wistar rat assessed as decrease in thrombus weight at 10 nmol/kg, po (reference value: 28.21=/-1.11 mg). Format: functional. The method, boiled down:
(§1)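 Male Wistar rats (250–300 g) received test agents orally, dissolved in NS and kept on ice; NS served as the vehicle control. After 30 min, rats were anaesthetised with pentobarbital sodium (80.0 mg/kg, i.p.). The right carotid artery and left jugular vein were exposed and joined through a polyethylene tube holding a weighed 6 cm thread. Wet thrombus weight is reported as mean ± SD in mg.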

A short description of test [4]: Antiplatelet activity in pig platelet assessed as inhibition of platelet activating factor-induced aggregation measured for 5 mins by aggregometry (reference value: 52.30 +/- 1.78%). Type of test: functional, cell-based. Particulars: Sus scrofa.
The subject of test [5] is Rattus norvegicus. The experiment in a line: Antithrombotic activity in pentobarbital sodium anesthetized Wistar rat assessed as decrease in thrombus weight at 100 nmol/kg, po (reference value: 28.21=/-1.11 mg). Format: functional. The method, boiled down:
as §1

The nature of test [6]: Antiplatelet activity in pig platelet assessed as inhibition of platelet activating factor-induced aggregation at 1.7 mM measured for 5 mins by aggregometry. Format: functional, Sus scrofa. More on the design: scale not given: the % may be the effect or the level left.
Test [7] is described as follows: Antiplatelet activity in pig platelet assessed as inhibition of arachidonic acid-induced aggregation at 1.7 mM measured for 5 mins by aggregometry. Format: functional, Sus scrofa. More on the design: scale not given: the % may be the effect or the level left.
The subject of test [8] is Rattus norvegicus. Description: Antithrombotic activity in pentobarbital sodium anesthetized Wistar rat assessed as thrombus weight at 160 umol/kg, po (reference value: 28.21=/-1.11 mg). Format: functional. In short, it runs like this:
as §1

The nature of test [9]: Antiplatelet activity in pig platelet assessed as inhibition of ADP-induced aggregation at 1.7 mM measured for 5 mins by aggregometry. Type of test: functional, Sus scrofa. More on the design: scale not given: the % may be the effect or the level left.
For test [10], the system named is Rattus norvegicus. Description: Antithrombotic activity in po dosed Wistar rat assessed as decrease in thrombus weight. Format: functional, organism-based. The method, boiled down:
as §1

For test [11], the system named is Rattus norvegicus. The experiment in a line: Antithrombotic activity in pentobarbital sodium anesthetized Wistar rat assessed as decrease in thrombus weight at 1 nmol/kg, po. Type of test: functional. In short, it runs like this: as §1
The subject of test [12] is Rattus norvegicus. The experiment in a line: Antithrombotic activity in pentobarbital sodium anesthetized Wistar rat assessed as decrease in thrombus weight at 0.1 nmol/kg, po. Format: functional. In short, it runs like this:
as §1

As usually defined, the IC50 is the concentration that inhibits the measured activity by half. `CC[C@H](C)[C@H](N)C(=O)NNC(=O)[C@@H]1Cc2c([nH]c3ccccc23)[C@H](C)N1`: the 50% inhibitory concentration (IC50) turned out to be 2.4 µM in [1], 51.1 µM in [2] and 1.4 µM in test [4]. The Activity in the test with Rattus norvegicus [3] amounted to 20.62 mg.
With `CC(C)C[C@H](N)C(=O)NNC(=O)[C@@H]1Cc2c([nH]c3ccccc23)[C@H](C)N1`, the IC50 is 3.2 µM in [1], 31.6 µM in test [2] and 1.2 µM in [4]. Further, the Activity with Rattus norvegicus [3] is 21.06 mg.
As for `C[C@@H]1N[C@H](C(=O)NN)Cc2c1[nH]c1ccccc21`, the 50% inhibitory concentration (IC50) in test [1] came to 21.5 µM; in [2], 611 µM; in [4] it was 111 µM. Further, the Activity in the test on Rattus norvegicus [5] was determined as 21.23 mg.
For `CC(=O)Oc1ccccc1C(=O)O` [ASPIRIN], the Activity in test [6] is given as 33.22%; in test [7], 34.5%; with Rattus norvegicus [8] it was 18.24 mg; in test [9] it was 31.14%.
`C[C@@H]1N[C@H](C(=O)NNC(=O)CN)Cc2c1[nH]c1ccccc21`: the half-maximal inhibitory concentration (IC50) in test [1] came to 20.7 µM; in [2], 722 µM; in [4] it was 348 µM. Moreover, the Activity in the test on Rattus norvegicus [3] is on record as 23.74 mg.
Take `C[C@@H]1N[C@H](C(=O)NNC(=O)[C@@H]2CCCN2)Cc2c1[nH]c1ccccc21`: the values for the 50% inhibitory concentration (IC50) in test [1], in test [2] and in [4] were 20.6 µM, 166 µM and 134 µM, respectively. The Activity with Rattus norvegicus [3] came to 20.39 mg.
As to `CC(C)[C@H](N)C(=O)NNC(=O)[C@@H]1Cc2c([nH]c3ccccc23)[C@H](C)N1`, the values for the IC50 in test [1], in test [2] and in test [4] were 3.7 µM, 156 µM and 50 µM, respectively. In the test on Rattus norvegicus [3], the Activity is 24.01 mg.
As to `C[C@@H]1N[C@H](C(=O)NNC(=O)[C@@H](N)CO)Cc2c1[nH]c1ccccc21`, the IC50 in [1] is 19.9 µM; in test [2], 276 µM; in [4], 119 µM. Further, the Activity in the test with Rattus norvegicus [3] is given as 19.04 mg.
With `C[C@@H]1N[C@H](C(=O)NNC(=O)[C@@H](N)CCC(=O)OCc2ccccc2)Cc2c1[nH]c1ccccc21`, the figures for the IC50 in test [1], in [2] and in test [4] were 6.3 µM, 524 µM and 362 µM, respectively. In addition, the Activity with Rattus norvegicus [3] is 21.36 mg.
As for `CSCC[C@H](N)C(=O)NNC(=O)[C@@H]1Cc2c([nH]c3ccccc23)[C@H](C)N1`, the IC50 in test [1] was 21.7 µM; in test [2], 417 µM; in [4], 52.9 µM. In addition, the Activity in the test with Rattus norvegicus [3] came to 18.55 mg.
`C[C@@H]1N[C@H](C(=O)NNC(=O)[C@@H](N)Cc2ccc(O)cc2)Cc2c1[nH]c1ccccc21`: the values for the IC50 in [1], in [2] and in test [4] were 13 µM, 152 µM and 12.7 µM, respectively. The Activity in the test with Rattus norvegicus [3] turned out to be 20.24 mg.
Regarding `C[C@@H]1N[C@H](C(=O)NNC(=O)[C@@H](N)Cc2c[nH]c3ccccc23)Cc2c1[nH]c1ccccc21`, the 50% inhibitory concentration (IC50) in [1] stood at 0.6 µM; in test [2], 21.7 µM; in [4], 4.3 µM. Moreover, the Activity in the test on Rattus norvegicus [3] was 18.87 mg.
For `C[C@@H]1N[C@H](C(=O)NNC(=O)[C@@H](N)Cc2ccccc2)Cc2c1[nH]c1ccccc21`, the half-maximal inhibitory concentration (IC50) in [1] was determined as 7.1 µM; in test [2], 307 µM; in [4], 109 µM. Also, the Activity in the test with Rattus norvegicus [3] turned out to be 21 mg.
On the same counts, the results for `C[C@@H]1N[C@H](C(=O)NNC(=O)[C@@H](N)CCCCN)Cc2c1[nH]c1ccccc21` are 3.4 µM, 321 µM, 106 µM and 18.97 mg.
Regarding `C[C@H](N)C(=O)NNC(=O)[C@@H]1Cc2c([nH]c3ccccc23)[C@H](C)N1`, the IC50 in test [1] was 20 µM; in [2], 118 µM; in test [4], 162 µM. Besides, the Activity in the test with Rattus norvegicus [3] came out at 20.06 mg.
Turning to `C[C@@H]1N[C@H](C(=O)NNC(=O)[C@@H](N)[C@@H](C)O)Cc2c1[nH]c1ccccc21`, the Activity result is “Dose-dependent effect” in the test with Rattus norvegicus [10], 22.77 mg in the test on Rattus norvegicus [11], 27.22 mg in the test with Rattus norvegicus [12] and 18.67 mg with Rattus norvegicus [3]. Further, the IC50 in test [1] turned out to be 4.7 µM; in test [2] it was 531 µM; in test [4], 31.9 µM.
Turning to `C[C@@H]1N[C@H](C(=O)NNC(=O)[C@@H](N)CC(=O)OCc2ccccc2)Cc2c1[nH]c1ccccc21`, the 50% inhibitory concentration (IC50) in test [1] is 5.2 µM; in test [2], 117 µM; in test [4], 196 µM. For the same molecule, the Activity in the test on Rattus norvegicus [3] is listed as 19.65 mg.
For `C[C@@H]1N[C@H](C(=O)NNC(=O)[C@@H](N)CCC(N)=O)Cc2c1[nH]c1ccccc21` the same measures were 18.5 µM, 598 µM, 267 µM and 21.01 mg.
Regarding `C[C@@H]1N[C@H](C(=O)NNC(=O)[C@@H](N)Cc2cnc[nH]2)Cc2c1[nH]c1ccccc21`, the IC50 in [1] was determined as 4.8 µM; in test [2], 94.6 µM; in test [4] it was 7.7 µM. Also, the Activity in the test on Rattus norvegicus [3] is 19.75 mg.
As to `C[C@@H]1N[C@H](C(=O)NNC(=O)[C@@H](N)CC(N)=O)Cc2c1[nH]c1ccccc21`, the concentration for half-maximal inhibition (IC50) in test [1] came to 19.7 µM; in test [2], 609 µM; in [4], 507 µM. Further, the Activity in the test with Rattus norvegicus [3] worked out at 20.42 mg.
